Data on 15 compounds can be found in ChEMBL document CHEMBL3045973, “Synthesis and insecticidal activity of novel 4beta-halogenated benzoylamino podophyllotoxins against Pieris rapae Linnaeus” (2002).

The mortality is the share of the test organisms that died.

Active and inactive are the calls of the source. The calls are words filed in the database; no cut-off is given here.

For test [1], the system named is Pieris rapae. Description: Insecticidal activity against fifth-instar larvae of Pieris rapae fed on compound treated cabbage leaf assessed as paralysis at 250 ppm dipped for 3 secs measured after 48 hr relative to control. In kind it is functional, organism-based.
Test [2] has as its system Pieris rapae. Description: Insecticidal activity against fifth-instar larvae of Pieris rapae fed on compound treated cabbage leaf assessed as mortality at 250 ppm dipped for 3 secs measured after 10 days (reference value: 6.67 1.56%). The class given is functional.
The test system of test [3] is Pieris rapae. Description: Insecticidal activity against fifth-instar larvae of Pieris rapae fed on compound treated cabbage leaf assessed as inhibition of reproduction in pupated adultoids at 250 ppm dipped for 3 secs relative to control. In kind it is functional, organism-based.
In test [4] the test system is Pieris rapae. Description: Insecticidal activity against fifth-instar larvae of Pieris rapae fed on compound treated cabbage leaf assessed as immobilization at 250 ppm dipped for 3 secs measured after 48 hr relative to control. The class given is functional, organism-based.
Test [5] relates to Pieris rapae. Description: Insecticidal activity against fifth-instar larvae of Pieris rapae fed on compound treated cabbage leaf assessed as mortality at 250 ppm dipped for 3 secs measured after 5 days (reference value: 0%). The class given is functional.
Test [6] relates to Pieris rapae. Description: Insecticidal activity against fifth-instar larvae of Pieris rapae fed on compound treated cabbage leaf assessed as mortality at 250 ppm dipped for 3 secs measured after 15 days (reference value: 10 1.22%). The class given is functional.
The test system of test [7] is Pieris rapae. Description: Insecticidal activity against fifth-instar larvae of Pieris rapae fed on compound treated cabbage leaf assessed as loss of body fluid at 250 ppm dipped for 3 secs measured after 48 hr relative to control. The class given is functional, organism-based.
Test [8] has as its system Pieris rapae. Description: Insecticidal activity against fifth-instar larvae of Pieris rapae fed on compound treated cabbage leaf assessed as delay in metamorophosis at 250 ppm dipped for 3 secs relative to control. In kind it is functional, organism-based. In outline:
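Fifth-instar P. rapae larvae dosed by the leaf-dipping method at 250 ppm. Development time from larva to adulthood was compared with a control group.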

Test [9] concerns Pieris rapae. Description: Insecticidal activity against fifth-instar larvae of Pieris rapae fed on compound treated cabbage leaf assessed as change in spontaneous movement at 250 ppm dipped for 3 secs measured after 24 hr relative to control. In kind it is functional, organism-based.

Consider `COc1cc([C@@H]2c3cc4c(cc3[C@@H](NC(=O)c3ccccc3I)[C@H]3COC(=O)[C@H]23)OCO4)cc(OC)c1OC`, for which the outcome with Pieris rapae [1], with Pieris rapae [3], in the test with Pieris rapae [4], in the test on Pieris rapae [7], in the test with Pieris rapae [8] and in the test with Pieris rapae [9] was Active. Besides, the mortality with Pieris rapae [2] worked out at 48.36%; in the test with Pieris rapae [5] it was 12.62%; with Pieris rapae [6], 69.69%.
Turning to `COc1cc([C@@H]2c3cc4c(cc3[C@@H](NC(=O)c3ccccc3Cl)[C@H]3COC(=O)[C@H]23)OCO4)cc(OC)c1OC`, the result in the test on Pieris rapae [1], in the test with Pieris rapae [3], in the test on Pieris rapae [4], in the test on Pieris rapae [7], in the test on Pieris rapae [8] and in the test on Pieris rapae [9] was Active. The mortality in the test with Pieris rapae [2] is recorded as 36.36%; in the test on Pieris rapae [5] it was 4.54%; in the test with Pieris rapae [6] it was 65.56%.
As to `COc1cc([C@@H]2c3cc4c(cc3[C@@H](NC(=O)c3cccc(Br)c3)[C@H]3COC(=O)[C@H]23)OCO4)cc(OC)c1OC`, the outcome in the test on Pieris rapae [1], in the test on Pieris rapae [3], with Pieris rapae [4], with Pieris rapae [7], with Pieris rapae [8] and with Pieris rapae [9] was Active. Moreover, the mortality is listed as 69.23% in the test with Pieris rapae [2], 46.15% with Pieris rapae [5] and 85.42% with Pieris rapae [6].
Consider `CCOP(=S)(OCC)Oc1ccc([N+](=O)[O-])cc1` [PARATHION], for which the mortality in the test on Pieris rapae [5] is given as 100%.
For `COc1cc([C@@H]2c3cc4c(cc3[C@@H](N)[C@H]3COC(=O)[C@H]23)OCO4)cc(OC)c1OC` [4BETA-NH2-PODOPHYLLOTOXIN], the result with Pieris rapae [1], in the test on Pieris rapae [3], in the test on Pieris rapae [4], in the test with Pieris rapae [7], in the test with Pieris rapae [8] and with Pieris rapae [9] was Active. Moreover, the values for the mortality with Pieris rapae [2], with Pieris rapae [5] and with Pieris rapae [6] were 36.43%, 21.69% and 49.48%, respectively.
For `COc1cc([C@@H]2c3cc4c(cc3[C@H](O)[C@H]3COC(=O)[C@H]23)OCO4)cc(OC)c1OC` [PODOFILOX], the outcome in the test with Pieris rapae [1], in the test with Pieris rapae [3], in the test on Pieris rapae [4], with Pieris rapae [7], with Pieris rapae [8] and with Pieris rapae [9] was Active. For the same compound, the results for the mortality in the test on Pieris rapae [2], in the test with Pieris rapae [5] and with Pieris rapae [6] were 53.36%, 34.02% and 74.74%, respectively.
As for `COc1cc([C@@H]2c3cc4c(cc3[C@@H](NC(=O)c3ccccc3F)[C@H]3COC(=O)[C@H]23)OCO4)cc(OC)c1OC`, the outcome with Pieris rapae [1], in the test with Pieris rapae [3], in the test on Pieris rapae [4], with Pieris rapae [7], with Pieris rapae [8] and in the test on Pieris rapae [9] was Active. For the same compound, the mortality came to 46.41% in the test on Pieris rapae [2], 22.68% in the test on Pieris rapae [5] and 68.42% in the test with Pieris rapae [6].
Turning to `COc1cc([C@@H]2c3cc4c(cc3[C@@H](NC(=O)c3ccc(Cl)cc3)[C@H]3COC(=O)[C@H]23)OCO4)cc(OC)c1OC`, the result in the test on Pieris rapae [1], in the test on Pieris rapae [3], in the test with Pieris rapae [4], in the test with Pieris rapae [7], with Pieris rapae [8] and with Pieris rapae [9] was Active. Also, the mortality in the test with Pieris rapae [2] is 72.08%; with Pieris rapae [5], 36.84%; in the test with Pieris rapae [6], 94.95%.
Turning to `COc1cc([C@@H]2c3cc4c(cc3[C@@H](NC(=O)c3ccc(Br)cc3)[C@H]3COC(=O)[C@H]23)OCO4)cc(OC)c1OC`, the outcome in the test on Pieris rapae [1], in the test on Pieris rapae [3], in the test with Pieris rapae [4], in the test with Pieris rapae [7], in the test on Pieris rapae [8] and with Pieris rapae [9] was Active. In addition, the mortality was 51.85% in the test with Pieris rapae [2], 14.81% in the test on Pieris rapae [5] and 85.97% in the test on Pieris rapae [6].
In the case of `COc1cc([C@@H]2c3cc4c(cc3[C@@H](NC(=O)c3ccc(I)cc3)[C@H]3COC(=O)[C@H]23)OCO4)cc(OC)c1OC`, the outcome in the test with Pieris rapae [1], in the test with Pieris rapae [3], with Pieris rapae [4], with Pieris rapae [7], in the test on Pieris rapae [8] and in the test with Pieris rapae [9] was Active. Further, the mortality in the test on Pieris rapae [2] turned out to be 48.28%; with Pieris rapae [5] it was 20.73%; in the test with Pieris rapae [6] it was 73.87%.
Take `COc1cc([C@@H]2c3cc4c(cc3[C@@H](NC(=O)c3ccccc3Br)[C@H]3COC(=O)[C@H]23)OCO4)cc(OC)c1OC`: the outcome with Pieris rapae [1], in the test with Pieris rapae [3], in the test with Pieris rapae [4], with Pieris rapae [7], in the test with Pieris rapae [8] and with Pieris rapae [9] was Active. Besides, the mortality in the test with Pieris rapae [2] worked out at 44.78%; in the test on Pieris rapae [5] it was 4.35%; with Pieris rapae [6] it was 74.74%.
For the compound `COc1cc([C@@H]2c3cc4c(cc3[C@@H](NC(=O)c3cccc(F)c3)[C@H]3COC(=O)[C@H]23)OCO4)cc(OC)c1OC`, the outcome in the test with Pieris rapae [1], in the test with Pieris rapae [3], in the test on Pieris rapae [4], in the test with Pieris rapae [7], in the test on Pieris rapae [8] and with Pieris rapae [9] was Active. The results for the mortality in the test with Pieris rapae [2], with Pieris rapae [5] and in the test with Pieris rapae [6] were 49.46%, 18.57% and 86.7%, respectively.
As to `COc1cc([C@@H]2c3cc4c(cc3[C@@H](NC(=O)c3ccc(F)cc3)[C@H]3COC(=O)[C@H]23)OCO4)cc(OC)c1OC`, the result in the test with Pieris rapae [1], in the test with Pieris rapae [3], with Pieris rapae [4], with Pieris rapae [7], in the test with Pieris rapae [8] and with Pieris rapae [9] was Active. The mortality with Pieris rapae [2] is given as 44.74%; in the test with Pieris rapae [5], 11.11%; in the test on Pieris rapae [6], 66.76%.
Regarding `COc1cc([C@@H]2c3cc4c(cc3[C@@H](NC(=O)c3cccc(I)c3)[C@H]3COC(=O)[C@H]23)OCO4)cc(OC)c1OC`, the outcome in the test with Pieris rapae [1], in the test with Pieris rapae [3], in the test with Pieris rapae [4], in the test with Pieris rapae [7], in the test on Pieris rapae [8] and in the test on Pieris rapae [9] was Active. Also, the mortality with Pieris rapae [2] was 40.71%; in the test with Pieris rapae [5], 8.35%; in the test with Pieris rapae [6], 69.69%.
`COc1cc([C@@H]2c3cc4c(cc3[C@@H](NC(=O)c3cccc(Cl)c3)[C@H]3COC(=O)[C@H]23)OCO4)cc(OC)c1OC`: the outcome in the test on Pieris rapae [1], with Pieris rapae [3], in the test on Pieris rapae [4], with Pieris rapae [7], in the test on Pieris rapae [8] and in the test on Pieris rapae [9] was Active. Also, the mortality is reported as 54.25% in the test with Pieris rapae [2], 16.56% in the test with Pieris rapae [5] and 94.73% in the test with Pieris rapae [6].
